Experimental data collected from several papers.
Protocols differ between the studies behind these lines.
Target: Mitogen-activated protein kinase kinase kinase kinase 5 (MAP4K5, Homo sapiens, UniProt Q9Y4K4)

With `CCS(=O)(=O)c1cc2cc(C[C@](O)(CC(C)(C)c3ccc(F)cc3C(N)=O)C(F)(F)F)[nH]c2cn1` the remaining binding was 100% (cell-free assay, competition with immobilised ligand; 1 µM).
For `CC1CCCN1c1nccc(-c2cnn3ncccc23)n1` (centres unmarked), the remaining binding was 100% (binding; 1 µM).
`O=C(NCc1ncc(C(F)(F)F)cc1Cl)c1ccc2c(c1)C1(CCS(=O)(=O)CC1)[C@@H](C1CC1)N2S(=O)(=O)c1ccc(F)cc1` gave a remaining binding of 100% (cell-free assay, competition with immobilised ligand; 1 µM).
The remaining binding of `CN(c1nccc(-c2cnn3ncccc23)n1)C1CC1` is reported as 3.2% (binding; 1 µM).
`Cc1cnc(Nc2ccc(C(=O)N3CCC(N4CCCC4)CC3)cc2)nc1-c1cc2ccccc2s1` gave a remaining binding of 51% (binding, competition with immobilised ligand; 1 µM).
`C[C@H]1CCN(c2nccc(-c3cnn4ncccc34)n2)C1` gave a remaining binding of 90% (binding; 1 µM).
`CCN1CCN(Cc2ccc(C(=O)Nc3ccc(C)c(Oc4ccc5c(c4)CC(=O)N5)c3)cc2C(F)(F)F)CC1` gave a remaining binding of 100% (binding, competition with immobilised ligand; 1 µM).
`CN(c1ccnc(CNc2nc(Nc3ccc4c(c3)CC(=O)N4)ncc2C(F)(F)F)n1)S(C)(=O)=O` gave a remaining binding of 72% (cell-free assay, competition with immobilised ligand; 1 µM).
`COc1ncc2cc3ccccc3nc2c1C#N` gave a remaining binding of 95% (cell-free assay, competition with immobilised ligand; 5 µM).
For `O=C(Nc1c[nH]nc1C(=O)NC1CCNCC1)c1cc(F)cc(F)c1`, the remaining binding was 100% (binding, competition with immobilised ligand; 1 µM).
`COc1cnc(Nc2cccc(S(N)(=O)=O)c2)nc1N1CCN(c2ccccc2)CC1` gave a remaining binding of 100% (binding, competition with immobilised ligand; 1 µM).
For `COc1ccc2c(O[C@@H]3C[C@H]4C(=O)N[C@]5(C(=O)O)CC5/C=C\CCCCC[C@H](NC(=O)OC5CCCC5)C(=O)N4C3)cc(-c3csc(NC(=O)C(C)C)n3)nc2c1C` (some centres unmarked), the remaining binding was 100% (cell-free assay, competition with immobilised ligand; 1 µM).
`CN(CCCC(F)(F)F)c1nccc(-c2cnn3ncccc23)n1` has a remaining binding of 100% (binding; 1 µM).
For `CC(=O)c1c(NS(C)(=O)=O)c2cc(-c3ccc(Cl)cc3)c(-c3ccc(Cl)cc3Cl)nc2n(C)c1=O`, the remaining binding was 100% (cell-free assay, competition with immobilised ligand; 1 µM).
The remaining binding of `CNC(=O)[C@@H]1CC[C@@H](n2c(-c3ccc4cnccc4c3)nc3ccc(C(=O)NCc4cccc(C(N)=O)c4)cc32)C1` is reported as 100% (binding, competition with immobilised ligand; 1 µM).
`c1cnn2ncc(-c3ccnc(N4CCC45COC5)n3)c2c1` gave a remaining binding of 94% (binding; 1 µM).
With `O=C(c1ccc(Nc2nccc(-c3cc4ccccc4s3)n2)cc1)N1CCC(N2CCCC2)CC1` the remaining binding was 100% (binding, competition with immobilised ligand; 1 µM).
For `N[C@H]1CCN(c2nccc(-c3cnn4ncccc34)n2)C1`, the remaining binding was 100% (binding; 1 µM).
The remaining binding of `c1cncc(-c2cccc(Nc3nccc(NC4CCCCC4)n3)c2)c1` is reported as 91% (binding, competition with immobilised ligand; 10 µM).
The remaining binding of `Nc1c(C(=O)NCc2ccc(C(=O)NCCCC3CCCCC3)cc2)cnn1-c1ccccc1` is reported as 100% (cell-free assay, competition with immobilised ligand; 0.1 µM).
